Test results as given in ChEMBL document CHEMBL1121400, “Quantitative structure--activity correlations of rifamycins as inhibitors of viral RNA-directed DNA polymerase and mammalian alpha and beta DNA polymerases” (J Med Chem, 1980).

What was measured:
Gag-Pol polyprotein = Gag-Pol polyprotein (Woolly monkey sarcoma virus, UniProt P03359); test: Ability to inhibit simian sarcoma virus reverse transcriptase
Procedure, shortened: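 Purified SSV-1 RNA-dependent DNA polymerase from 71 AP1 culture fluids, in 20% glycerol, 1 mM dithiothreitol, 1 mg/mL BSA and 50 mM Tris-HCl pH 7.5, was held 10 min on ice with inhibitor in Me2SO. Mn2+/[3H]dGTP cocktail with poly(2'-O-methylcytidylic acid)·d(pG)12-18 template was added, then 45 min at 37 °C. Background-corrected triplicate dose series; the 50% inhibition concentration was extrapolated.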

[1] = The logarithm of the reciprocal of the concentration which produces 50% inhibition of mammalian alpha DNA polymerase.
Procedure, shortened: (§1)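 Mammalian α or β DNA polymerase in 100 µL reaction: enzyme in 50% glycerol, 1 mM DTT, 0.5 M KCl, Tris-HCl pH 7.5; Me2SO compound; cocktail with MnCl2, NaF, [3H]dGTP, poly(2'-O-methylC)·d(pG)12-18 template. Compound added first, then enzyme, then cocktail; 45 min at 37 °C. Product radioactivity, background-corrected against Me2SO controls; 50% concentration from triplicate five-dose curves, 10^-3–10^-7 M, expressed as log(1/C).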

DNA polymerase beta = DNA polymerase beta (Mus musculus, UniProt Q8K409); test: Ability to inhibit mouse beta DNA polymerase
Procedure, shortened: (§2)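 Enzyme in 50% glycerol, 1 mM dithiothreitol, 0.5 M KCl and 50 mM Tris-HCl pH 7.5 was premixed with inhibitor in 100% Me2SO and held on ice 10 min. Cocktail (MnCl2, KCl, NaF, BSA, [3H]dGTP, poly(2'-O-methylcytidylic acid)·d(pG)12-18) was then added. Incubation was 45 min at 37 °C.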

[2] = biological target: Gag-Pol polyprotein (Woolly monkey sarcoma virus) (UniProt P03359); test: Inhibition of simian sarcoma virus reverse transcriptase
Procedure, shortened: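 SSV-1 RNA-dependent DNA polymerase purified from tissue culture fluid of 71 AP1 cells. 50 µL reaction containing 20% glycerol, 1 mM DTT, BSA, Tris-HCl pH 7.5, MnCl2, KCl, NaF, [3H]dGTP and poly(2'-O-methylC)·d(pG)12-18. Compound in Me2SO is mixed with enzyme on ice for 10 min before the cocktail is added, then incubated 45 min at 37 °C. Radioactivity in product; 50% inhibitory concentration from triplicate dose–response curves spanning 10^-3 to 10^-7 M.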

[3] = biological target: DNA polymerase beta (Mus musculus) (UniProt Q8K409); test: The logarithm of the reciprocal of the concentration which produces 50% inhibition of mammalian beta DNA polymerase.; procedure, shortened: as §1
[4] = Partition coefficient (logP); conditions: octanol/water, logP
[5] = Ability to inhibit mouse alpha DNA polymerase; procedure, shortened: as §2

Sequence of Gag-Pol polyprotein (Woolly monkey sarcoma virus) (P03359 whole entry): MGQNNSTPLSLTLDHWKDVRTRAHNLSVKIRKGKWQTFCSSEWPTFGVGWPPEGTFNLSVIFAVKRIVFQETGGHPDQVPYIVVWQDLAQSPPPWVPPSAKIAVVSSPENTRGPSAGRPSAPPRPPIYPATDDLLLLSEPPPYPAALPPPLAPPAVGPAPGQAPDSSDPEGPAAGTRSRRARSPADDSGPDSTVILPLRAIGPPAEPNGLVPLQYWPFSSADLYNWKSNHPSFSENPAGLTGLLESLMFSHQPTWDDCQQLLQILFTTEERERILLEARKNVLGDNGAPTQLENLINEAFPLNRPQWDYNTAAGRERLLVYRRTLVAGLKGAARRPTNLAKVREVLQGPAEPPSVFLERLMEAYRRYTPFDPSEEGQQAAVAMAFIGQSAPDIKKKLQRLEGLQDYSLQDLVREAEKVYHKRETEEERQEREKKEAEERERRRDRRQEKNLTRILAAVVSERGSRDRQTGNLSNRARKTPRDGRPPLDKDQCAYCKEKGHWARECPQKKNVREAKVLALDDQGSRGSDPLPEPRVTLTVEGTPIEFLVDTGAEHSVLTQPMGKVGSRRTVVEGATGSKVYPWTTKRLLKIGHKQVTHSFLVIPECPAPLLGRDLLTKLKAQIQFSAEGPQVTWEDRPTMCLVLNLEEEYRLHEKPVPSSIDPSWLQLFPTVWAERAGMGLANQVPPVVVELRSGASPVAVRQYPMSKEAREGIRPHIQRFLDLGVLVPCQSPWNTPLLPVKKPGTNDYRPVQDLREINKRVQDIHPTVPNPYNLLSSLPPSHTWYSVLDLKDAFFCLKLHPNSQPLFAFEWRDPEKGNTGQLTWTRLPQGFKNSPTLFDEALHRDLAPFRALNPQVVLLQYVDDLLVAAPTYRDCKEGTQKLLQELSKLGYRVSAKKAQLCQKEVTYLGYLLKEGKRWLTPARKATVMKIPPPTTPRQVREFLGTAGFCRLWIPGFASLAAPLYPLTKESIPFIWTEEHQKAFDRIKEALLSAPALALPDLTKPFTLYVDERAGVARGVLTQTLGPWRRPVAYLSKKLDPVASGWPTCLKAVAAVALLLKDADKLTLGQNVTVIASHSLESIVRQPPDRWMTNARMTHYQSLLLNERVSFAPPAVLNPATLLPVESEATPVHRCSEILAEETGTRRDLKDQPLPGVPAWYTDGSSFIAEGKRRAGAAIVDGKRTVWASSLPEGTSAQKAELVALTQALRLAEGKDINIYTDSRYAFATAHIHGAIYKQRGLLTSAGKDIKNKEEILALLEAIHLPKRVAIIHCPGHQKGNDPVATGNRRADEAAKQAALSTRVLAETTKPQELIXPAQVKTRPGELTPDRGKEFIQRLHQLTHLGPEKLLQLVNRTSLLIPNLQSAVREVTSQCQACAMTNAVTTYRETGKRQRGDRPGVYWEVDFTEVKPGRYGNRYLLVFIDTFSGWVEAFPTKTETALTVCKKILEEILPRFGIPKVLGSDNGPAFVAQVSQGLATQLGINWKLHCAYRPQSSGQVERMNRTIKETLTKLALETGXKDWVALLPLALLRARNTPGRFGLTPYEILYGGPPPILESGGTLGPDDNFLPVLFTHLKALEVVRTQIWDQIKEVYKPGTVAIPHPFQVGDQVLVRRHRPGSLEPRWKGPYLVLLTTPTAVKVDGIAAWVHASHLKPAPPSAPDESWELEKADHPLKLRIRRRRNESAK
Sequence of Gag-Pol polyprotein (P03359 642-1310 limits assumed): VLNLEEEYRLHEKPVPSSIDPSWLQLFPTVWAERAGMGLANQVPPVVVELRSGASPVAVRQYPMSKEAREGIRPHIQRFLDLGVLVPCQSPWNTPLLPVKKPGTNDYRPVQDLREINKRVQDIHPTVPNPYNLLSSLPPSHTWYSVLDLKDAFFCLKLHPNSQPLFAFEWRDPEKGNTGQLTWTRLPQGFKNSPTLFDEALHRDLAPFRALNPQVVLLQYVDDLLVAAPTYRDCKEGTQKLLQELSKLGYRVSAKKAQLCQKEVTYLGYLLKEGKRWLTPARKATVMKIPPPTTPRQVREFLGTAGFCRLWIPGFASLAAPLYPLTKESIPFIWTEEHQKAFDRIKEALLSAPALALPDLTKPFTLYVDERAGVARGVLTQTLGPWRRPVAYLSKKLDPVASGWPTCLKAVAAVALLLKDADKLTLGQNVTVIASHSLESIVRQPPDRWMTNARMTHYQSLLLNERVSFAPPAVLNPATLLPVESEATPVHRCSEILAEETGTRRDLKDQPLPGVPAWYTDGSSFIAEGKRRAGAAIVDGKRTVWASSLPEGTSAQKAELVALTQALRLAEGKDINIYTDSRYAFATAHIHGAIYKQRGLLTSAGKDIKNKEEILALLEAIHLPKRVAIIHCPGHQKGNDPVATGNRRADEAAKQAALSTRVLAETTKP

| SMILES | IC50 (Gag-Pol polyprotein; read-out: IC50) | Log 1/C [1] | IC50 (DNA polymerase beta) | Log 1/C [2] | Log 1/C [3] | logP [4] | IC50 [5] | IC50 (DNA polymerase beta; read-out: IC50) | IC50 (Gag-Pol polyprotein) |
| --- | --- | --- | --- | --- | --- | --- | --- | --- | --- |
| COC1/C=C/OC2(C)Oc3c(C)c(O)c4c(O)c(c(/C=N/NC5CCCCCCCCCCCCCC5)cc4c3C2=O)NC(=O)/C(C)=C\C=C\C(C)C(O)C(C)C(O)C(C)C(OC(C)=O)C1C (stereo not given) | 0.85 µM | 4.94 |  | 6.07 | 4.82 | 6.78 | 0.0000115 M l-1 | 15 µM |  |
| COC1/C=C/OC2(C)Oc3c(C)c(O)c4c(O)c(c(/C=N/N5CCCCCCCCCC5)cc4c3C2=O)NC(=O)/C(C)=C\C=C\C(C)C(O)C(C)C(O)C(C)C(OC(C)=O)C1C (stereo not given) | 6.6 µM | 4.51 |  | 5.18 | 4.65 | 4.05 | 0.000031 M l-1 | 22 µM |  |
| COc1cccc(CN2CCN(/N=C/c3cc4c5c6c(C)c(O)c4c(O)c3NC(=O)/C(C)=C\C=C\C(C)C(O)C(C)C(O)C(C)C(OC(C)=O)C(C)C(OC)/C=C/OC(C)(O6)C5=O)CC2)c1 (stereo not given) | 10 µM | 3.85 | 0.00012 M l-1 | 5 | 3.92 | 3.34 | 0.00014 M l-1 |  |  |
| COC1/C=C/OC2(C)Oc3c(C)c(O)c4c(O)c(c(CN5CCNCC5)cc4c3C2=O)NC(=O)/C(C)=C\C=C\C(C)C(O)C(C)C(O)C(C)C(OC(C)=O)C1C (stereo not given) |  | 2.52 | 0.0042 M l-1 | 2.84 | 2.38 | 1.76 | 0.003 M l-1 |  | 0.00145 M l-1 |
| COC1/C=C/OC2(C)Oc3c(C)c(O)c4c(O)c(c(/C=N/N5C(C)CN(Cc6ccccc6)CC5C)cc4c3C2=O)NC(=O)/C(C)=C\C=C\C(C)C(O)C(C)C(O)C(C)C(OC(C)=O)C1C (stereo not given) | 12.5 µM | 4.42 |  | 4.9 | 4.68 | 4.28 | 0.000038 M l-1 | 21 µM |  |
| CCCCCN(CCCCC)/N=C/c1cc2c3c4c(C)c(O)c2c(O)c1NC(=O)/C(C)=C\C=C\C(C)C(O)C(C)C(O)C(C)C(OC(C)=O)C(C)C(OC)/C=C/OC(C)(O4)C3=O (stereo not given) | 4.4 µM | 4.36 |  | 5.36 | 4.32 | 3.47 | 0.000043 M l-1 | 48 µM |  |
| COC1/C=C/OC2(C)Oc3c(C)c(O)c4c(O)c(c(/C=N/Nc5ccc([N+](=O)[O-])cc5[N+](=O)[O-])cc4c3C2=O)NC(=O)/C(C)=C\C=C\C(C)C(O)C(C)C(O)C(C)C(OC(C)=O)C1C (stereo not given) | 5.4 µM | 4.35 |  | 5.26 | 4.3 | 3.81 | 0.000045 M l-1 | 50 µM |  |

Next, values leading:

| IC50 (Gag-Pol polyprotein; read-out: IC50) | Log 1/C [1] | IC50 (DNA polymerase beta) | Log 1/C [2] | Log 1/C [3] | logP [4] | IC50 [5] | IC50 (DNA polymerase beta; read-out: IC50) | IC50 (Gag-Pol polyprotein) | SMILES |
| --- | --- | --- | --- | --- | --- | --- | --- | --- | --- |
| 40 µM | 3 | 0.0011 M l-1 | 4.4 | 3 | 1.55 | 0.001 M l-1 |  |  | CCN(CC)Cc1cc2c3c4c(C)c(O)c2c(O)c1NC(=O)/C(C)=C\C=C\C(C)C(O)C(C)C(O)C(C)C(OC(C)=O)C(C)C(OC)/C=C/OC(C)(O4)C3=O (stereo not given) |
| 17 µM | 3.62 | 0.00024 M l-1 | 4.77 | 3.62 | 2.75 | 0.00024 M l-1 |  |  | COC1/C=C/OC2(C)Oc3c(C)c(O)c4c(O)c(c(/C=N/N5CCCC5)cc4c3C2=O)NC(=O)/C(C)=C\C=C\C(C)C(O)C(C)C(O)C(C)C(OC(C)=O)C1C (stereo not given) |
| 25 µM | 3.78 |  | 4.6 | 4.8 | 2 | 0.000165 M l-1 | 16 µM |  | COC1/C=C/OC2(C)Oc3c(C)c(O)c4c(O)c(c(/C=N/N5CCN(N)CC5)cc4c3C2=O)NC(=O)/C(C)=C\C=C\C(C)C(O)C(C)C(O)C(C)C(OC(C)=O)C1C (stereo not given) |
